Measurements taken from ChEMBL document CHEMBL4699596, “Therapeutic Targeting of MMP-12 for the Treatment of Chronic Obstructive Pulmonary Disease” (J Med Chem, 2020).
Active and inactive are the calls of the source. No cut-off for these calls is given here. Non-standard residues stand in square brackets, D forms with d. Residues, ends and D or L forms follow the SMILES beside them. *: point of attachment. dPhe(4-CF3) = N[C@H](Cc1ccc(C(F)(F)F)cc1)C(=O)O; dBip = N[C@H](Cc1ccc(-c2ccccc2)cc1)C(=O)O; dPhe(3-Cl) = N[C@H](Cc1cccc(Cl)c1)C(=O)O; dPhe(3-Me) = Cc1cccc(C[C@@H](N)C(=O)O)c1; dPhe(4-Cl) = N[C@H](Cc1ccc(Cl)cc1)C(=O)O; dPhe(4-Me) = Cc1ccc(C[C@@H](N)C(=O)O)cc1; dPhe(2-Me) = Cc1ccccc1C[C@@H](N)C(=O)O; dPhe(3-F) = N[C@H](Cc1cccc(F)c1)C(=O)O; dPhe(4-F) = N[C@H](Cc1ccc(F)cc1)C(=O)O; 2Nal = N[C@@H](Cc1ccc2ccccc2c1)C(=O)O; dPhe(2-F) = N[C@H](Cc1ccccc1F)C(=O)O; dIgl = N[C@@H](C(=O)O)C1Cc2ccccc2C1; d(hPhe) = N[C@H](CCc1ccccc1)C(=O)O; Bn = c1ccc(C*)cc1; NHOH = ON*

Key:
[1] = biological target: Matrix metalloproteinase-9 (Homo sapiens) (UniProt P14780); experiment: Inhibition of recombinant human 6His-tagged MMP9 catalytic domain (112 to 445 residues) expressed in Escherichia coli at 4 to 25 nM using 5-FAM/QXL520 FRET peptide as substrate preincubated for 15 mins followed by substrate addition and measured at 3 mins interval for 60 mins by fluorescence assay; conditions: dose nM 4-25, time 75.0 min
Procedure, shortened: (§1)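 Catalytic domains, 10 ng enzyme, preincubated with inhibitor 15 min at RT. FRET substrate (SensoLyte 520 kit) then added, fluorescence read every 3 min for 60 min. Inhibitors at 25 nM or 4 nM; percent inhibition reported.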

[2] = test system: Mus musculus; experiment: Protection against porcine elastase-induced emphysema in ip dosed C57BL/6 mouse model assessed as decrease in emphysema-like pathology administered once daily for 7 days measured 21 days post initial elastase instillation by H and E staining based light microscopic analysis; assay type: functional, organism-based; conditions: time 19.0 day
Procedure, shortened: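 Male and female C57BL/6 mice, 6–8 weeks, given one intranasal dose of 0.9 U porcine pancreatic elastase in 50 μl PBS (saline controls). From day 2, daily i.p. vehicle or inhibitor for 7 days. At day 21 lungs formalin-inflated at 20 cm pressure, paraffin-embedded, H&E-stained and imaged at 10x. Mean linear intercept = line length/alveolar wall intersections. Two-way ANOVA with Tukey.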

[3] = biological target: T1, Macrophage metalloelastase (Homo sapiens, UniProt P39900); experiment: Inhibition of recombinant human MMP12 catalytic domain (Gly106 to Gly263 residues) expressed in Escherichia coli BL21 Codon Plus cells using 5-FAM/QXL520 FRET peptide as substrate preincubated for 15 mins followed by substrate addition and measured at 3 mins interval for 60 mins by fluorescence assay
Target sequence in this assay (P39900 whole entry, the tested form may be a part): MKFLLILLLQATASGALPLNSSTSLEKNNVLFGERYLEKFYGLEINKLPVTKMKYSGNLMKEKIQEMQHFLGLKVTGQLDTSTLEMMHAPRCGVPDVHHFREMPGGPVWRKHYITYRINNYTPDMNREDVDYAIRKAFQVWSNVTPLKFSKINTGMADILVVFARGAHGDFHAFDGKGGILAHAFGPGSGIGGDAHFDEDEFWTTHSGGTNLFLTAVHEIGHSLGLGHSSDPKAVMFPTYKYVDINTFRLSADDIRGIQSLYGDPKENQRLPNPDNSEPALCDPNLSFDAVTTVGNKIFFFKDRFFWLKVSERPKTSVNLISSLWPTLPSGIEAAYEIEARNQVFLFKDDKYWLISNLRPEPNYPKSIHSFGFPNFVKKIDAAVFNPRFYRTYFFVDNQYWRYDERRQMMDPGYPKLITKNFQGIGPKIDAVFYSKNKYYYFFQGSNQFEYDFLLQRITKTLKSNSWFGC

[4] = biological target: T1, Macrophage metalloelastase; experiment: Potency index, ratio of MMP408 IC50 to test compound IC50 for inhibition of recombinant human MMP12 catalytic domain (Gly106 to Gly263 residues) expressed in Escherichia coli BL21 Codon Plus cells
Target sequence in this assay (P39900 106-470 limits assumed): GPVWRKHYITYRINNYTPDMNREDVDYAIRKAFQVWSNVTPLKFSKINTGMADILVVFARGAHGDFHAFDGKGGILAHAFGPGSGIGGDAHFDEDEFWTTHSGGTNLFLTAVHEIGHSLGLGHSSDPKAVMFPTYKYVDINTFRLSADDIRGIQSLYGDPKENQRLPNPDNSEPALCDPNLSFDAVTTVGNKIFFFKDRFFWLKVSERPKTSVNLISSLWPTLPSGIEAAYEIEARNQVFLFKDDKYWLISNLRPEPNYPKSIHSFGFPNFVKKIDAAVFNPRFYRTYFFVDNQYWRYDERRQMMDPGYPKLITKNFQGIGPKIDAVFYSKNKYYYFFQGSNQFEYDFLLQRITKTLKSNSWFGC

[5] = biological target: Matrix metalloproteinase-14 (Homo sapiens) (UniProt P50281); experiment: Inhibition of recombinant human His-tagged MMP14 expressed in Escherichia coli at 4 to 25 nM using 5-FAM/QXL520 FRET peptide as substrate preincubated for 15 mins followed by substrate addition and measured at 3 mins interval for 60 mins by fluorescence assay; conditions: dose nM 4-25, time 75.0 min; procedure, shortened: as §1
[6] = biological target: T2, Interstitial collagenase (Homo sapiens) (UniProt P03956); experiment: Inhibition of recombinant human 6His-tagged MMP1 catalytic domain (106 to 261 residues) expressed in Escherichia coli at 4 to 25 nM using 5-FAM/QXL520 FRET peptide as substrate preincubated for 15 mins followed by substrate addition and measured at 3 mins interval for 60 mins by fluorescence assay; conditions: dose nM 4-25, time 75.0 min; procedure, shortened: as §1
T2 sequence (whole entry): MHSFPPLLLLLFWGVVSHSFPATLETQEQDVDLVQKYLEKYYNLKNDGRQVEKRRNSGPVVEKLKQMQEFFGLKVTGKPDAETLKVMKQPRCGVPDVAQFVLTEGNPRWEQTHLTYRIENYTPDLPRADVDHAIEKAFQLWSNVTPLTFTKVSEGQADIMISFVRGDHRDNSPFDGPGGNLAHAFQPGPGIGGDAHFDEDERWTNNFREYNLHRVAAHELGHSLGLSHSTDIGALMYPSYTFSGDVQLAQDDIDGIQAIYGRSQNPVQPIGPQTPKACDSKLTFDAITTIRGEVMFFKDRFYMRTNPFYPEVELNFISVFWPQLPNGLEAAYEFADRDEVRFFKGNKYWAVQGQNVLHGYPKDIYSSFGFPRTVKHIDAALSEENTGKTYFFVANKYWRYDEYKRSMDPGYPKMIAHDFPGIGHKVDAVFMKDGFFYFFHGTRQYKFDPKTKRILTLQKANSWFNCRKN

[7] = biological target: Stromelysin-1 (Homo sapiens) (UniProt P08254); experiment: Inhibition of recombinant human His-tagged MMP3 catalytic domain (Pro19 to Glu271 residues) expressed in Escherichia coli at 4 to 25 nM using 5-FAM/QXL520 FRET peptide as substrate preincubated for 15 mins followed by substrate addition and measured at 3 mins interval for 60 mins by fluorescence assay; conditions: dose nM 4-25, time 75.0 min; procedure, shortened: as §1
[8] = biological target: Collagenase 3 (Homo sapiens) (UniProt P45452); experiment: Inhibition of recombinant human 6His-tagged MMP13 catalytic domain (104 to 274 residues) expressed in Escherichia coli at 4 to 25 nM using 5-FAM/QXL520 FRET peptide as substrate preincubated for 15 mins followed by substrate addition and measured at 3 mins interval for 60 mins by fluorescence assay; conditions: dose nM 4-25, time 75.0 min; procedure, shortened: as §1
[9] = test system: Mus musculus; experiment: Protection against porcine elastase-induced emphysema in ip dosed C57BL/6 mouse model assessed as effect on total BALF cellularity/influx administered once daily for 7 days measured 21 days post initial elastase instillation; assay type: functional, organism-based; conditions: time 19.0 day
Procedure, shortened: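 Same elastase and dosing scheme as line 10 (C57BL/6, intranasal 0.9 U PPE, daily i.p. for 7 days from day 2). At day 21 BAL cell pellet taken up in 200 μl PBS and counted on a hemocytometer. Cytospin differentials of 300 cells per slide. Two-way ANOVA with Tukey post-hoc.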

[10] = biological target: T1, Macrophage metalloelastase; experiment: Binding affinity to recombinant human 15N-labelled MMP12 catalytic domain (Gly106 to Gly263 residues) expressed in Escherichia coli BL21 Codon Plus cells assessed as ratio of peak intensities of L212 and I220 in bound versus the unbound form at 10 uM by 1D-1H NMR analysis
Target sequence in this assay (P39900 106-470 limits assumed): as the sequence (P39900 106-470 limits assumed) above

Sequence of Matrix metalloproteinase-9 (Homo sapiens) (P14780 whole entry, the tested form may be a part): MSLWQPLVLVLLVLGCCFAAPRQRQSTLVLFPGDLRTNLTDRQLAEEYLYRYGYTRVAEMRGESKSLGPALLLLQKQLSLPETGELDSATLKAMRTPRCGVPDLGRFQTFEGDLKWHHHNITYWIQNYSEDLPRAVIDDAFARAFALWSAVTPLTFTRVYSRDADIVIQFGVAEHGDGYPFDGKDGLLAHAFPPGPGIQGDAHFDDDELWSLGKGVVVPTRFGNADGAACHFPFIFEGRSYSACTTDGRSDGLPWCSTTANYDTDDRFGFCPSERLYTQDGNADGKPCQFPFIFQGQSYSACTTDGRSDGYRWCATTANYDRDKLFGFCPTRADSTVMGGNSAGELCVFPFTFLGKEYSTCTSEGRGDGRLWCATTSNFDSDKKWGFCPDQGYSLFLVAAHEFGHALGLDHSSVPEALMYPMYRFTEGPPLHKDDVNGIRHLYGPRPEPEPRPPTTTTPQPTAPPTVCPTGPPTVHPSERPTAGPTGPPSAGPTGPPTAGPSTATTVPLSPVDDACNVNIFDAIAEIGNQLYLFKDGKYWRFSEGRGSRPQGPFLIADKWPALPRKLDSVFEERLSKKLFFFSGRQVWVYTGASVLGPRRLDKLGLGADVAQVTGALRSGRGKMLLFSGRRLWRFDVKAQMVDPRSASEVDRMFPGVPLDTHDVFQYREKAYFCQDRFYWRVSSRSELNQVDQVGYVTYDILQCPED
Sequence of Stromelysin-1 (Homo sapiens) (P08254 100-477 limits assumed): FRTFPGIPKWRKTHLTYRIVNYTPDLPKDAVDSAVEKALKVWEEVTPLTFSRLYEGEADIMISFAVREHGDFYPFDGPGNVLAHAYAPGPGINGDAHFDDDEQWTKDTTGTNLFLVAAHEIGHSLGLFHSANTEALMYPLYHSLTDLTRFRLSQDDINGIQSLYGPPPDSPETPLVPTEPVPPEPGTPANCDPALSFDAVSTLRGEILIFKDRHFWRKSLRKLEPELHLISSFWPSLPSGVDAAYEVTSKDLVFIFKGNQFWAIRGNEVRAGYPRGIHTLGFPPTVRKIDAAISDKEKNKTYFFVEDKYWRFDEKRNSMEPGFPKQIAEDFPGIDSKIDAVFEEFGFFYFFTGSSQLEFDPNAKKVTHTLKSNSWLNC

## COc1ccc(CCC[C@H](NC(=O)CN2CCOCC2)C(=O)N[C@H](CCc2ccc(OC)cc2)C(=O)N[C@H](Cc2ccc(C)cc2)C(=O)NO)cc1
[1]
  inhibition: inactive
[2]
  Activity: Active
[3]
  IC50: 0.0044 µM
[4]
  Ratio IC50: > 5
[5]
  inhibition: inactive
[6]
  inhibition: inactive
[7]
  inhibition: Active
[8]
  inhibition: inactive
[9]
  Activity: inactive

## CC(=O)N[C@@H](COCc1ccccc1)C(=O)N[C@H](CCc1ccccc1)C(=O)N[C@H](Cc1ccc(OC(C)=O)cc1)C(=O)NO (Ac-Ser(Bn)-[d(hPhe)]-[dY](Ac)-{NHOH})
[3]
  IC50: 0.0361 µM
[10]
  Ratio: 1

## CC(=O)N[C@@H](COCc1ccccc1)C(=O)N[C@H](CCc1ccccc1)C(=O)N[C@H](Cc1ccccc1F)C(=O)NO (Ac-Ser(Bn)-[d(hPhe)]-[dPhe(2-F)]-{NHOH})
[3]
  IC50: 0.0278 µM
[10]
  Ratio: > 1

## CC(=O)N[C@@H](COCc1ccccc1)C(=O)N[C@H](CCc1ccccc1)C(=O)N[C@H](Cc1ccc(F)c(F)c1F)C(=O)NO
[3]
  IC50: 0.0759 µM
[10]
  Ratio: 1

## CC(=O)N[C@@H](COCc1ccccc1)C(=O)N[C@H](CCc1ccccc1)C(=O)N[C@H](Cc1ccc(O)cc1)C(=O)NO (Ac-Ser(Bn)-[d(hPhe)]-[dY]-{NHOH})
[3]
  IC50: 0.0421 µM
[10]
  Ratio: > 1

## CC(=O)N[C@@H](COCc1ccccc1)C(=O)N[C@H](CCc1ccccc1)C(=O)N[C@H](Cc1cccc(F)c1)C(=O)NO (Ac-Ser(Bn)-[d(hPhe)]-[dPhe(3-F)]-{NHOH})
[3]
  IC50: 0.0302 µM
[10]
  Ratio: > 1

## CC(=O)N[C@@H](Cc1c[nH]c2ccccc12)C(=O)N[C@H](CCc1ccccc1)C(=O)N[C@H](Cc1ccccc1)C(=O)NO (HELM PEPTIDE1{[ac].W.[O=C([C@@H](CCc1ccccc1)N[*:1])[*:2]].[dF].[ON[*:1]]}$$$$V2.0)
[3]
  IC50: 0.0349 µM
[10]
  Ratio: 1

## CC(=O)N[C@@H](COCc1ccccc1)C(=O)N[C@H](Cc1ccc(-c2ccccc2)cc1)C(=O)N[C@H](Cc1ccccc1)C(=O)NO (Ac-Ser(Bn)-[dBip]-[dF]-{NHOH})
[10]
  Ratio: inactive

## CC(=O)N[C@@H](Cc1ccc2ccccc2c1)C(=O)N[C@H](CCc1ccccc1)C(=O)N[C@H](Cc1ccccc1)C(=O)NO (Ac-[2Nal]-[d(hPhe)]-[dF]-{NHOH})
[3]
  IC50: 0.138 µM
[10]
  Ratio: < 1

## CC(=O)N[C@@H](COCc1ccccc1)C(=O)N[C@H](CCc1ccccc1)C(=O)N[C@H](Cc1ccccc1)C(=O)NO (Ac-Ser(Bn)-[d(hPhe)]-[dF]-{NHOH})
[1]
  inhibition: inactive
[3]
  IC50: 0.0265 µM
[5]
  inhibition: inactive
[6]
  inhibition: inactive
[8]
  inhibition: inactive
[10]
  Ratio: > 1

## CC(=O)N[C@@H](COCc1ccccc1)C(=O)N[C@H](CCc1ccccc1)C(=O)N[C@H](Cc1cccc(C)c1)C(=O)NO (Ac-Ser(Bn)-[d(hPhe)]-[dPhe(3-Me)]-{NHOH})
[3]
  IC50: 0.0355 µM
[10]
  Ratio: > 1

## COc1ccc(CCC[C@H](NC(C)=O)C(=O)N[C@H](CCc2ccccc2)C(=O)N[C@H](Cc2ccccc2)C(=O)NO)cc1
[3]
  IC50: 0.0205 µM
[10]
  Ratio: > 1

## CC(=O)N[C@@H](COCc1ccccc1)C(=O)N[C@H](CCc1ccccc1)C(=O)N[C@H](Cc1ccc(Cl)cc1)C(=O)NO (Ac-Ser(Bn)-[d(hPhe)]-[dPhe(4-Cl)]-{NHOH})
[3]
  IC50: 0.0351 µM
[10]
  Ratio: > 1

## CC(=O)N[C@@H](COCc1ccccc1)C(=O)N[C@H](CCc1ccc(C(F)(F)F)cc1)C(=O)N[C@H](Cc1ccccc1)C(=O)NO
[3]
  IC50: 0.0167 µM
[10]
  Ratio: 1

## CC(=O)N[C@@H](COCc1ccccc1)C(=O)N[C@H](CCc1ccccc1)C(=O)N[C@H](Cc1ccc(OS(=O)(=O)F)cc1)C(=O)NO
[10]
  Ratio: < 1

## CC(=O)N[C@@H](COCc1ccccc1)C(=O)N[C@H](CCc1ccccc1)C(=O)N[C@H](Cc1ccccc1C)C(=O)NO (Ac-Ser(Bn)-[d(hPhe)]-[dPhe(2-Me)]-{NHOH})
[10]
  Ratio: < 1

## COc1ccc(CC[C@@H](NC(=O)[C@H](COCc2ccccc2)NC(C)=O)C(=O)N[C@H](Cc2ccccc2)C(=O)NO)cc1
[3]
  IC50: 0.0163 µM
[10]
  Ratio: > 1

## CC(=O)N[C@@H](CCCc1ccccc1)C(=O)N[C@H](CCc1ccccc1)C(=O)N[C@H](Cc1ccccc1)C(=O)NO
[3]
  IC50: 0.0195 µM
[10]
  Ratio: > 1

## CC(=O)N[C@@H](COCc1ccccc1)C(=O)N[C@H](CCc1ccccc1)C(=O)N[C@H](Cc1cccc(Cl)c1)C(=O)NO (Ac-Ser(Bn)-[d(hPhe)]-[dPhe(3-Cl)]-{NHOH})
[3]
  IC50: 0.0472 µM
[10]
  Ratio: > 1

## CC(=O)N[C@@H](COCc1ccccc1)C(=O)N[C@H](CCCc1ccccc1)C(=O)N[C@H](Cc1ccccc1)C(=O)NO
[10]
  Ratio: < 1

## CC(=O)N[C@@H](COCc1ccccc1)C(=O)N[C@@H](C(=O)N[C@H](Cc1ccccc1)C(=O)NO)C1Cc2ccccc2C1 (Ac-Ser(Bn)-[dIgl]-[dF]-{NHOH})
[10]
  Ratio: inactive

## COC(=O)Nc1ccc2oc3cc(S(=O)(=O)N[C@@H](C(=O)O)C(C)C)ccc3c2c1
[2]
  Activity: Active
[9]
  Activity: inactive

## CC(=O)N[C@@H](COCc1ccccc1)C(=O)N[C@H](CCc1ccccc1)C(=O)N[C@H](Cc1ccc(C(F)(F)F)cc1)C(=O)NO (Ac-Ser(Bn)-[d(hPhe)]-[dPhe(4-CF3)]-{NHOH})
[3]
  IC50: 0.0571 µM
[10]
  Ratio: 1

## CC(=O)N[C@@H](COCc1ccccc1)C(=O)N[C@H](CCc1ccccc1)C(=O)N[C@H](Cc1ccc(C)cc1)C(=O)NO (Ac-Ser(Bn)-[d(hPhe)]-[dPhe(4-Me)]-{NHOH})
[3]
  IC50: 0.0209 µM
[10]
  Ratio: > 1

## CC(=O)N[C@@H](COCc1ccccc1)C(=O)N[C@H](CCc1ccccc1)C(=O)N[C@H](Cc1ccc(F)cc1)C(=O)NO (Ac-Ser(Bn)-[d(hPhe)]-[dPhe(4-F)]-{NHOH})
[3]
  IC50: 0.042 µM
[10]
  Ratio: > 1

## CNC(=O)[C@H](Cc1c[nH]c2ccccc12)NC(=O)[C@@H](CC(=O)NO)CC(C)C [ILOMASTAT]
[3]
  IC50: 0.0024 µM
[7]
  inhibition: Active
